From ChEMBL document CHEMBL1149910, “2-(6-aryl-3(Z)-hexen-1,5-diynyl)anilines as a new class of potent antitubulin agents” (J Med Chem, 2008)
The source made the active and inactive calls. The rule behind the calls is not given here.

Legend:
M14 = experiment: Cytotoxicity against human M14 cells; assay type: functional
Method in brief: (§1)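 Tested in the NCI in vitro antitumor screening protocol across a tumor cell line panel. GI₅₀ is the concentration producing a 50% reduction in cell growth.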

MDA-MB-231 [1] = experiment: Cell cycle arrest in human MDA-MB-231 cells assessed as accumulation of 4N cells at 9.0 uM after 72 hrs by flow cytometry; assay type: functional
HL-60 = experiment: Cytotoxicity against human HL60 cells; assay type: functional; method in brief: as §1
K562 [2] = experiment: Cell cycle arrest in human K562 cells assessed as accumulation at G2/M phase at 50 uM after 24 hrs by flow cytometry; assay type: functional
Method in brief: (§2)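 K-562 human leukemia cells were grown in RPMI 1640 with 10% fetal calf serum, glutamine and penicillin/streptomycin at 37 °C in 5% CO₂. Cells were exposed to compound at 50 µM for 24 h, then pelleted and PBS-washed. They were fixed in ice-cold ethanol for 30 min, treated with 1 mg/mL RNase A at 37 °C for 30 min, and stained with propidium iodide and Triton X-100 for 30 min at room temperature in the dark. Per-phase and sub-G1 percentages came from flow cytometry gating.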

MDA-MB-231 [3] = experiment: Cell cycle arrest in human MDA-MB-231 cells assessed as accumulation of >4N cells at 3.6 uM after 24 hrs by flow cytometry; assay type: functional
MDA-MB-231 [4] = experiment: Cell cycle arrest in human MDA-MB-231 cells assessed as accumulation of >4N cells at 18.0 uM after 24 hrs by flow cytometry; assay type: functional
MDA-MB-231 [5] = experiment: Effect on microtubule depolymerization in human MDA-MB-231 cells assessed as disorganized microtubule cytoskeleton at 9 uM after 2 hrs relative to control; assay type: functional, cell-based
Method in brief: (§3)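 MDA-MB-231/ATCC cells grown on glass coverslips (1 × 10⁴ cells) for 24 h, then exposed to 3.6, 9, 18, 27 or 36 µM at 37 °C for 2 h. Fixed in 4% paraformaldehyde, permeabilized with Triton X-100, and immunostained for α-tubulin and ninein with DAPI counterstain. Interphase microtubule networks compared with untreated cells by confocal microscopy.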

[6] = tested on: MDA-MB-231 (Homo sapiens); experiment: Induction of apoptosis in human MDA-MB-231 cells assessed as induction of caspase 3 activation at 36 uM after 72 hrs by colorimetric assay relative to control
U-251 = experiment: Cytotoxicity against human U251 cells; assay type: functional; method in brief: as §1
MDA-MB-231 [7] = experiment: Cell cycle arrest in human MDA-MB-231 cells assessed as accumulation of 4N cells at 27.0 uM after 72 hrs by flow cytometry; assay type: functional
MDA-MB-231 [8] = experiment: Cell cycle arrest in human MDA-MB-231 cells assessed as accumulation of 2N cells at 9.0 uM after 24 hrs by flow cytometry; assay type: functional
MDA-MB-231 [9] = experiment: Cell cycle arrest in human MDA-MB-231 cells assessed as accumulation at sub-G1 phase at 9.0 uM after 72 hrs by flow cytometry; assay type: functional
786-0 = experiment: Cytotoxicity against human 786-0 cells; assay type: functional; method in brief: as §1
RXF 393 = experiment: Cytotoxicity against human RXF393 cells; assay type: functional; method in brief: as §1
HOP-92 = experiment: Cytotoxicity against human HOP92 cells; assay type: functional; method in brief: as §1
MDA-MB-231 [10] = experiment: Cell cycle arrest in human MDA-MB-231 cells assessed as accumulation at sub-G1 phase at 3.6 uM after 24 hrs by flow cytometry; assay type: functional
HCT-15 [11] = experiment: (§4) Cytotoxicity against human HCT15 cells; assay type: functional; method in brief: as §1
MDA-MB-435 = experiment: Cytotoxicity against human MDA-MB-435 cells; assay type: functional; method in brief: as §1
MDA-MB-231 [12] = experiment: Cell cycle arrest in human MDA-MB-231 cells assessed as accumulation at sub-G1 phase at 27.0 uM after 24 hrs by flow cytometry; assay type: functional
RPMI-8226 = experiment: Cytotoxicity against human RPMI8226 cells; assay type: functional; method in brief: as §1
MDA-MB-231 [13] = experiment: Cell cycle arrest in human MDA-MB-231 cells assessed as accumulation at sub-G1 phase at 18.0 uM after 72 hrs by flow cytometry; assay type: functional
A549 = experiment: Cytotoxicity against human A549/ATCC cells; assay type: functional; method in brief: as §1
TK-10 = experiment: Cytotoxicity against human TK10 cells; assay type: functional; method in brief: as §1
MDA-MB-231 [14] = experiment: Cell cycle arrest in human MDA-MB-231 cells assessed as accumulation at sub-G1 phase at 18.0 uM after 24 hrs by flow cytometry; assay type: functional
MDA-MB-231 [15] = experiment: Cytotoxicity against human MDA-MB-231 cells; assay type: functional; method in brief: as §1
NCI-H322M = experiment: Cytotoxicity against human NCI-H322M cells; assay type: functional; method in brief: as §1
MDA-MB-231 [16] = experiment: Effect on microtubule depolymerization in human MDA-MB-231 cells at 36 uM after 2 hrs; assay type: functional, cell-based; method in brief: as §3
HCT-15 [17] = experiment: as §4; assay type: functional; method in brief: as §1; remark: listed apart in the source
MDA-MB-231 [18] = experiment: Effect on regrowth of depolymerized microtubule in human MDA-MB-231 cells after drug withdrawal; assay type: functional, cell-based; details: TDE = time-dependent effect
Method in brief: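 MDA-MB-231/ATCC cells on coverslips were treated at 36 µM in DMEM for 2 h at 37 °C, with nocodazole 20 µM and colchicine 5 µM as controls. Drug was then washed out with PBS and cells incubated in prewarmed DMEM at 37 °C. Cells were fixed at set time points and immunostained for α-tubulin and ninein with DAPI counterstain.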

DU-145 = experiment: Cytotoxicity against human DU145 cells; assay type: functional; method in brief: as §1
MDA-MB-231 [19] = experiment: Cell cycle arrest in human MDA-MB-231 cells assessed as accumulation of 4N cells at 36.0 uM after 24 hrs by flow cytometry; assay type: functional
SK-MEL-2 = experiment: Cytotoxicity against human SK-MEL2 cells; assay type: functional
Method in brief: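 Tested in the NCI in vitro antitumor screening protocol against human tumour cell lines.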

K562 [20] = experiment: Cell cycle arrest in human K562 cells assessed as accumulation at S phase at 50 uM after 24 hrs by flow cytometry; assay type: functional; method in brief: as §2
MDA-MB-231 [21] = experiment: Cell cycle arrest in human MDA-MB-231 cells assessed as accumulation of 4N cells at 27.0 uM after 24 hrs by flow cytometry; assay type: functional
MDA-MB-231 [22] = experiment: Cell cycle arrest in human MDA-MB-231 cells assessed as accumulation of 2N cells at 3.6 uM after 72 hrs by flow cytometry; assay type: functional
NCI-H23 = experiment: Cytotoxicity against human NCI-H23 cells; assay type: functional; method in brief: as §1
MDA-MB-231 [23] = experiment: Cell cycle arrest in human MDA-MB-231 cells assessed as accumulation of 2N cells at 18.0 uM after 24 hrs by flow cytometry; assay type: functional
[24] = read-out: LC50 (the source's name)

**Q.** With `Nc1ccccc1C#C/C=C\C#Cc1ccccc1C(F)(F)F` as the compound, how does the GI50 (M14) read?
**A.** 0.372 µM

**Q.** And the TGI (M14)?
**A.** 13.2 µM

**Q.** What about the CC50 (M14; [24]) of the same compound?
**A.** 49.4 µM

**Q.** And the Activity (MDA-MB-231 [1])?
**A.** 21.3%

**Q.** What about the GI50 (HL-60) of the same compound?
**A.** 0.358 µM

**Q.** And the TGI (HL-60)?
**A.** > 100 µM

**Q.** What about the CC50 (HL-60; [24]) of the same compound?
**A.** > 100 µM

**Q.** And the Activity (K562 [2])?
**A.** 73.9%

**Q.** And the Activity (MDA-MB-231 [3])?
**A.** 31.3%

**Q.** And the Activity (MDA-MB-231 [4])?
**A.** 35.1%

**Q.** And the Activity (MDA-MB-231 [5])?
**A.** Active

**Q.** What about the “fold change (FC)” value [6] of the same compound?
**A.** 3.4

**Q.** What about the GI50 (U-251) of the same compound?
**A.** 0.666 µM

**Q.** And the TGI (U-251)?
**A.** 17.5 µM

**Q.** What about the CC50 (U-251; [24]) of the same compound?
**A.** 45.4 µM

**Q.** And the Activity (MDA-MB-231 [7])?
**A.** 15%

**Q.** And the Activity (MDA-MB-231 [8])?
**A.** 9.3%

**Q.** And the Activity (MDA-MB-231 [9])?
**A.** 53.9%

**Q.** What about the GI50 (786-0) of the same compound?
**A.** 0.7 µM

**Q.** What about the TGI (786-0) of the same compound?
**A.** 17.7 µM

**Q.** And the CC50 (786-0; [24])?
**A.** 67 µM

**Q.** And the GI50 (RXF 393)?
**A.** 0.808 µM

**Q.** And the TGI (RXF 393)?
**A.** 4.62 µM

**Q.** What about the CC50 (RXF 393; [24]) of the same compound?
**A.** 30.5 µM

**Q.** What about the GI50 (HOP-92) of the same compound?
**A.** 20.4 µM

**Q.** And the TGI (HOP-92)?
**A.** 48.6 µM

**Q.** And the CC50 (HOP-92; [24])?
**A.** > 100 µM

**Q.** What about the Activity (MDA-MB-231 [10]) of the same compound?
**A.** 23.6%

**Q.** And the GI50 (HCT-15 [11])?
**A.** 1.26 µM

**Q.** What about the GI50 (MDA-MB-435) of the same compound?
**A.** 0.4 µM

**Q.** What about the TGI (MDA-MB-435) of the same compound?
**A.** 0.53 µM

**Q.** What about the Activity (MDA-MB-231 [12]) of the same compound?
**A.** 24.7%

**Q.** What about the GI50 (RPMI-8226) of the same compound?
**A.** 0.738 µM

**Q.** And the TGI (RPMI-8226)?
**A.** > 100 µM

**Q.** And the CC50 (RPMI-8226; [24])?
**A.** > 100 µM

**Q.** And the Activity (MDA-MB-231 [13])?
**A.** 62.5%

**Q.** And the GI50 (A549)?
**A.** 0.745 µM

**Q.** And the TGI (A549)?
**A.** 15.2 µM

**Q.** And the CC50 (A549; [24])?
**A.** 59.5 µM

**Q.** And the GI50 (TK-10)?
**A.** 8.3 µM

**Q.** What about the TGI (TK-10) of the same compound?
**A.** 27.9 µM

**Q.** And the CC50 (TK-10; [24])?
**A.** 78.4 µM

**Q.** What about the Activity (MDA-MB-231 [14]) of the same compound?
**A.** 23.5%

**Q.** What about the GI50 (MDA-MB-231 [15]) of the same compound?
**A.** 0.4 µM

**Q.** What about the TGI (MDA-MB-231 [15]) of the same compound?
**A.** 1.68 µM

**Q.** And the CC50 (MDA-MB-231 [15]; [24])?
**A.** 36.5 µM

**Q.** What about the GI50 (NCI-H322M) of the same compound?
**A.** 12.1 µM

**Q.** And the TGI (NCI-H322M)?
**A.** 27.9 µM

**Q.** What about the CC50 (NCI-H322M; [24]) of the same compound?
**A.** 64.4 µM

**Q.** What about the Activity (MDA-MB-231 [16]) of the same compound?
**A.** Active

**Q.** What about the GI50 (HCT-15 [17]) of the same compound?
**A.** 1.26 µM

**Q.** And the TGI (HCT-15 [17])?
**A.** 11.4 µM

**Q.** And the CC50 (HCT-15 [17]; [24])?
**A.** 51.1 µM

**Q.** What about the Activity (MDA-MB-231 [18]) of the same compound?
**A.** tde

**Q.** What about the GI50 (DU-145) of the same compound?
**A.** 3.08 µM

**Q.** And the TGI (DU-145)?
**A.** 18.4 µM

**Q.** And the CC50 (DU-145; [24])?
**A.** 48.5 µM

**Q.** What about the Activity (MDA-MB-231 [19]) of the same compound?
**A.** 33.6%

**Q.** What about the TGI (SK-MEL-2) of the same compound?
**A.** 26.5 µM

**Q.** What about the CC50 (SK-MEL-2; [24]) of the same compound?
**A.** 67.2 µM

**Q.** And the Activity (K562 [20])?
**A.** 19.3%

**Q.** What about the Activity (MDA-MB-231 [21]) of the same compound?
**A.** 30.7%

**Q.** And the Activity (MDA-MB-231 [22])?
**A.** 23.3%

**Q.** And the GI50 (NCI-H23)?
**A.** 0.273 µM

**Q.** What about the TGI (NCI-H23) of the same compound?
**A.** 1.89 µM

**Q.** And the CC50 (NCI-H23; [24])?
**A.** 47.8 µM

**Q.** What about the Activity (MDA-MB-231 [23]) of the same compound?
**A.** 9.5%
